Laboratory results published in ChEMBL document CHEMBL1150347, “A prodomain peptide of Plasmodium falciparum cysteine protease (falcipain-2) inhibits malaria parasite development” (J Med Chem, 2008).
Calls of active or inactive are those of the source. The rule behind the calls is not given here. Residues, ends and D or L forms follow the SMILES beside them.

What was measured:
[1] = biological target: T1, Falcipain 2 (Plasmodium falciparum) (UniProt Q9N6S8); test: Inhibition of Plasmodium falciparum falcipain-2 in RBC assessed as hemoglobin degradation after 24 hrs by SDS-PAGE
T1 sequence (whole entry): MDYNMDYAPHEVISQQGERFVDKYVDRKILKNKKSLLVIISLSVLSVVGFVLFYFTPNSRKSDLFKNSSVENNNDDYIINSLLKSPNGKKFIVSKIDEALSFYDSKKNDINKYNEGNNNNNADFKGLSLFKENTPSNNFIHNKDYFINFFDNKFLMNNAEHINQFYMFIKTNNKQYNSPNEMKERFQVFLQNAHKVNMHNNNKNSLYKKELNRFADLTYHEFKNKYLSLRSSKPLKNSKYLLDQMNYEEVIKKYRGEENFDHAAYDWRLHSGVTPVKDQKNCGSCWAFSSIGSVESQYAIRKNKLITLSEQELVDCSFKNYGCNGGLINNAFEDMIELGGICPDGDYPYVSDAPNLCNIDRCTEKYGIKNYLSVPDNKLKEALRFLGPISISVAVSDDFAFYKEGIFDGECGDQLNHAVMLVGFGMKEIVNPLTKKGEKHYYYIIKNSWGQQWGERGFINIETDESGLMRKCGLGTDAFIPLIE
Method in brief: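 Ring-stage P. falciparum treated 24 h. Infected RBCs lysed with 0.15% saponin in PBS on ice for 10 min, then washed three times with cold PBS. About 1 × 10^6 parasites per lane run on 15% SDS-PAGE in Laemmli buffer; Coomassie staining used to look for undigested hemoglobin.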

[2] = biological target: T1, Falcipain 2 (Plasmodium falciparum); test: Inhibition of Plasmodium falciparum 3D7 falcipain-2 in RBC assessed as Z-FR-AMC substrate hydrolysis by confocal microscopy relative to control; conditions: concentration not given here
Method in brief: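 3D7 cultures at 4-5% parasitemia given FITC-labelled peptide for 10 h at 24-28 h post-invasion. After washing in complete medium, Z-F-R-AMC added for 10 min. Confocal imaging: FITC excitation 488 nm, emission 505-530 nm; released AMC captured through a UV band-pass filter. Fluorescence averaged over selected whole parasites and compared with untreated infected cells.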

Plasmodium falciparum [3] = test: Growth inhibition at 24 hrs of Plasmodium falciparum 3D7 by [3H]hypoxanthine uptake; assay type: functional, organism-based
Method in brief: (§1)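 Synchronized ring-stage P. falciparum-infected RBCs incubated 24 h with a range of peptide concentrations, with OVA peptide as control. About 1 µCi [3H]hypoxanthine added per well and cultures kept a further 24 h. Cells harvested and incorporated label counted by scintillation.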

Falcipain 2 = biological target: T2, Falcipain 2 (Plasmodium falciparum, UniProt Q9N6S8); test: (§2) Inhibition of Plasmodium falciparum recombinant falcipain-2
T2 sequence (Q9N6S8 whole entry): T1 sequence (whole entry)
Method in brief: (§3)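 Refolded recombinant falcipain-2 at 200 nM, preincubated with peptide for 10 min at room temperature. Z-F-R-AMC then added at 7 µM in 100 mM sodium acetate pH 5.5 with 10 mM DTT. AMC release (ex 355/em 460 nm) followed for 30 min at room temperature. Km/Vmax from varied substrate; Ki from double-reciprocal plot; three experiments.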

Plasmodium falciparum [4] = test: Inhibition of Plasmodium falciparum recombinant falcipain-1
Method in brief: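 Active recombinant falcipain-1 incubated with prodomain peptide; protease activity read as fluorescence from Z-FR-AMC cleavage at pH 5.5, followed over 30 min. Three independent sets of experiments.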

Plasmodium falciparum [5] = test: Growth inhibition at 24 hrs of Plasmodium falciparum 3D7 at 100 uM by [3H]hypoxanthine uptake; assay type: functional; method in brief: as §1
Plasmodium falciparum [6] = test: Growth inhibition after 10 hrs of Plasmodium falciparum expressing KAHRP-His-GFP at 100 uM; assay type: functional, organism-based
Method in brief: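 KAHRP(-His)-GFP transgenic line, kept on 0.25 nM WR99210, sorbitol-synchronized, cultured in human RBCs (4% hematocrit) in RPMI. Peptide added at the ring stage. GFP fluorescence imaged after 3 h and 10 h of treatment, with bright field and DAPI; growth arrest read as loss of GFP signal.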

Plasmodium falciparum [7] = test: Growth inhibition as abnormal food vacuole formation after 36 hrs in Plasmodium falciparum trophozoite infected erythrocytes; assay type: functional, organism-based
Plasmodium falciparum [8] = test: Growth inhibition as merozoite release after 36 hrs in Plasmodium falciparum infected erythrocytes; assay type: functional, organism-based
Plasmodium falciparum [9] = test: Growth inhibition as reduced parasitaemia at 24 hrs for Plasmodium falciparum 3D7 by Giemsa-stained smear counting; design: scale not given: the % may be the effect or the level left
[10] = biological target: T1, Falcipain 2 (Plasmodium falciparum); test: as §2; method in brief: as §3

In the case of `CC(C)C[C@H](NC(=O)[C@H]1O[C@@H]1C(=O)O)C(=O)NCCCCN=C(N)N`, the Activity [1] is reported as “Active”.

Work on `CC[C@H](C)[C@H](NC(=O)[C@H](Cc1ccccc1)NC(=O)[C@H](CCSC)NC(=O)[C@H](Cc1ccc(O)cc1)NC(=O)[C@H](Cc1ccccc1)NC(=O)[C@H](CCC(N)=O)NC(=O)[C@H](CC(N)=O)NC(=O)[C@@H](NC(=O)[C@H](Cc1cnc[nH]1)NC(=O)[C@H](CCC(=O)O)NC(=O)[C@H](C)NC(=O)[C@H](CC(N)=O)NC(=O)[C@H](CC(N)=O)NC(=O)[C@H](CCSC)NC(=O)[C@H](CC(C)C)NC(=S)Nc1cccc2c1C(=O)OC21c2ccccc2Oc2cc(O)ccc21)[C@@H](C)CC)C(=O)O` (some centres not stated) yielded an inhibition [2] of 50%.

With `CSCC[C@H](NC(=O)[C@H](CC(N)=O)NC(=O)[C@@H](NC(=O)[C@H](CCCCN)NC(=O)[C@H](Cc1c[nH]cn1)NC(=O)[C@H](C)NC(=O)[C@H](CC(N)=O)NC(=O)[C@H](CCC(N)=O)NC(=O)[C@H](CC(C)C)NC(=O)[C@H](Cc1ccccc1)NC(=O)[C@@H](NC(=O)[C@H](CCC(N)=O)NC(=O)[C@H](Cc1ccccc1)NC(=O)[C@H](CCCNC(=N)N)NC(=O)[C@H](CCC(=O)O)NC(=O)[C@H](CCCCN)NC(=O)[C@H](CCSC)NC(=O)[C@@H](N)CCC(=O)O)C(C)C)C(C)C)C(=O)N[C@@H](Cc1c[nH]cn1)C(=O)N[C@@H](CC(N)=O)C(=O)O` (H-EMKERFQVFLQNAHKVNMHN-OH) the Activity (Plasmodium falciparum [3]) was “inactive”.

For `CC[C@H](C)[C@H](NC(=O)[C@H](Cc1ccccc1)NC(=O)[C@H](CCSC)NC(=O)[C@H](Cc1ccc(O)cc1)NC(=O)[C@H](Cc1ccccc1)NC(=O)[C@H](CCC(N)=O)NC(=O)[C@H](CC(N)=O)NC(=O)[C@@H](NC(=O)[C@H](Cc1c[nH]cn1)NC(=O)[C@H](CCC(=O)O)NC(=O)[C@H](C)NC(=O)[C@H](CC(N)=O)NC(=O)[C@H](CC(N)=O)NC(=O)[C@H](CCSC)NC(=O)[C@@H](N)CC(C)C)[C@@H](C)CC)C(=O)O` (H-LMNNAEHINQFYMFI-OH), the Ki (Falcipain 2) was 3.8 µM, the Activity (Plasmodium falciparum [4]) was “inactive” and the inhibition at 100 µM (Plasmodium falciparum [5]) was 50%. For the same molecule, the Activity (Plasmodium falciparum [6]) was “Active”, the Activity (Plasmodium falciparum [7]) was “Active” and the Activity (Plasmodium falciparum [8]) was “Active”. The Activity [1] was “Active” and the Activity (Plasmodium falciparum [9]) was 50%.

With `CC[C@H](C)[C@H](NC(=O)[C@H](Cc1ccccc1)NC(=O)[C@@H](NC(=O)[C@H](Cc1ccc(O)cc1)NC(=O)[C@H](Cc1ccccc1)NC(=O)[C@H](CCC(N)=O)NC(=O)[C@H](CC(N)=O)NC(=O)[C@@H](NC(=O)[C@H](Cc1c[nH]cn1)NC(=O)[C@H](CCC(=O)O)NC(=O)[C@@H](NC(=O)[C@H](CC(N)=O)NC(=O)[C@H](CC(N)=O)NC(=O)[C@H](CCSC)NC(=O)[C@@H](N)CC(C)C)C(C)C)[C@@H](C)CC)[C@@H](C)O)C(=O)O` (H-LMNNVEHINQFYTFI-OH) the Activity [10] was “Active”.

With `CC(C)C[C@H](NC(=O)[C@H](Cc1ccccc1)NC(=O)[C@@H](NC(=O)[C@H](CCC(N)=O)NC(=O)[C@H](Cc1ccccc1)NC(=O)[C@@H](N)CCCNC(=N)N)C(C)C)C(=O)N[C@@H](CCC(N)=O)C(=O)N[C@@H](CC(N)=O)C(=O)N[C@@H](C)C(=O)N[C@@H](Cc1c[nH]cn1)C(=O)N[C@@H](CCCCN)C(=O)N[C@H](C(=O)O)C(C)C` (H-RFQVFLQNAHKV-OH) the Activity (Plasmodium falciparum [3]) was “inactive”.

`CC[C@H](C)[C@H](NC(=O)[C@H](CCSC)NC(=O)[C@H](Cc1ccc(O)cc1)NC(=O)[C@H](Cc1ccccc1)NC(=O)[C@H](CCC(N)=O)NC(=O)[C@H](CC(N)=O)NC(=O)[C@@H](NC(=O)[C@H](Cc1cnc[nH]1)NC(=O)[C@H](CCC(=O)O)NC(=O)[C@H](C)NC(=O)[C@H](CC(N)=O)NC(=O)[C@H](CC(N)=O)NC(=O)[C@H](CCSC)NC(=O)[C@H](CC(C)C)NC(=O)[C@H](CCCCN)NC(=O)[C@H](CCCCN)NC(=O)[C@H](Cc1c[nH]c2ccccc12)NC(=O)[C@H](CCCCN)NC(=O)[C@H](CCSC)NC(=O)[C@H](CCCNC(=N)N)NC(=O)[C@H](CCCNC(=N)N)NC(=O)[C@H](CC(N)=O)NC(=O)[C@H](CCC(N)=O)NC(=O)[C@H](Cc1ccccc1)NC(=O)[C@H](Cc1c[nH]c2ccccc12)NC(=O)[C@@H](NC(=O)[C@H](CCCCN)NC(=O)[C@@H](NC(=O)[C@H](CCC(N)=O)NC(=O)[C@@H](N)CCCNC(=N)N)[C@@H](C)CC)[C@@H](C)CC)[C@@H](C)CC)C(=O)O` (H-RQIKIWFQNRRMKWKKLMNNAEHINQFYMI-OH) gave an Activity (Plasmodium falciparum [9]) of 50%.

For `CC[C@H](C)[C@H](N)C(=O)N[C@@H](CO)C(=O)N[C@@H](CCC(N)=O)C(=O)N[C@@H](C)C(=O)N[C@H](C(=O)N[C@@H](Cc1cnc[nH]1)C(=O)N[C@@H](C)C(=O)N[C@@H](C)C(=O)N[C@@H](Cc1cnc[nH]1)C(=O)N[C@@H](C)C(=O)N[C@@H](CCC(=O)O)C(=O)N[C@H](C(=O)N[C@@H](CC(N)=O)C(=O)N[C@@H](CCC(=O)O)C(=O)N[C@@H](C)C(=O)NCC(=O)N[C@@H](CCCNC(=N)N)C(=O)O)[C@@H](C)CC)C(C)C` [ovalbumin peptide] (H-ISQAVHAAHAEINEAGR-OH), the Activity [10] was “inactive”, the inhibition at 100 µM (Plasmodium falciparum [5]) was 80% and the Activity (Plasmodium falciparum [3]) was “inactive”.
